“And” between values parts separate entries of the source, which are not always exact repeats. Equal values may be shown once.
System: Fibroblast
Assay: Multiplex assay against human fibroblast
Format: toxicity, cell-based
In short: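 On a CQ1 microscope at 37°C and 5% CO2, live cells were imaged after compound addition. They had been stained at seeding with Hoechst33342, BioTracker Green Microtubule Cytoskeleton Dye, MitoTracker Red and Annexin V Alexa Fluor 680. CellPathfinder machine-learning gating assigned cells to Hoechst high-intensity objects or normal cells, normal cells to healthy, pyknosed or fragmented nuclei, and pyknosed cells to mitotic or apoptotic. Tubulin, mitochondrial-mass and membrane-permeability phenotypes are per cents of healthy-nucleus cells.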

[1] = 12 h, 1 µM, compound concentration 1 uM
[2] = 12 h, 10 µM, compound concentration 10 uM
[3] = 24 h, 1 µM, compound concentration 1 uM
[4] = 24 h, 10 µM, compound concentration 10 uM
[5] = 48 h, 1 µM, compound concentration 1 uM
[6] = 48 h, 10 µM, compound concentration 10 uM

O=C1COc2nccc(-c3ccccc3F)c2CN1Cc1cc(C(F)(F)F)cc(C(F)(F)F)c1
Population Apoptotic (%) [1]: 38% and 29% | Population Fragmented Nuclei (%) [1]: 12% and 17% | Population Healthy Nuclei (%) [1]: 74% and 62% | Population Hoechst High Intensity Objects (%) [1]: 2% and 0% | Population Membrane Permeable-Phenotype (%) [1]: 1% | Population Mitochondria Different-Phenotype (%) [1]: 7% and 5% | Population Mitotic Cells (%) [1]: 61% and 70% | Population Normal (%) [1]: 97% and 99% | Population Pyknosed Nuclei (%) [1]: 13% and 20% | Population Tubulin-Different-Phenotype (%) [1]: 27% and 32% | Total Cell Count [1]: 195 and 135 | Population Apoptotic (%) [2]: 54% and 37% | Population Fragmented Nuclei (%) [2]: 15% and 24% | Population Healthy Nuclei (%) [2]: 69% and 51% | Population Hoechst High Intensity Objects (%) [2]: 5% and 8% | Population Membrane Permeable-Phenotype (%) [2]: 0% and 4% | Population Mitochondria Different-Phenotype (%) [2]: 10% and 12% | Population Mitotic Cells (%) [2]: 45% and 62% | Population Normal (%) [2]: 94% and 91% | Population Pyknosed Nuclei (%) [2]: 14% and 23% | Population Tubulin-Different-Phenotype (%) [2]: 66% and 50% | Total Cell Count [2]: 161 and 132 | Population Apoptotic (%) [3]: 53% and 34% | Population Fragmented Nuclei (%) [3]: 11% and 20% | Population Healthy Nuclei (%) [3]: 74% and 58% | Population Hoechst High Intensity Objects (%) [3]: 3% and 2% | Population Membrane Permeable-Phenotype (%) [3]: 0% and 2% | Population Mitochondria Different-Phenotype (%) [3]: 6% and 3% | Population Mitotic Cells (%) [3]: 46% and 65% | Population Normal (%) [3]: 96% and 97% | Population Pyknosed Nuclei (%) [3]: 14% and 20% | Population Tubulin-Different-Phenotype (%) [3]: 23% and 39% | Total Cell Count [3]: 203 and 142 | Population Apoptotic (%) [4]: 66% and 55% | Population Fragmented Nuclei (%) [4]: 18% and 26% | Population Healthy Nuclei (%) [4]: 71% and 56% | Population Hoechst High Intensity Objects (%) [4]: 3% and 6% | Population Membrane Permeable-Phenotype (%) [4]: 0% and 7% | Population Mitochondria Different-Phenotype (%) [4]: 11% and 5% | Population Mitotic Cells (%) [4]: 33% and 45% | Population Normal (%) [4]: 96% and 93% | Population Pyknosed Nuclei (%) [4]: 9% and 16% | Population Tubulin-Different-Phenotype (%) [4]: 57% and 61% | Total Cell Count [4]: 162 and 129 | Population Apoptotic (%) [5]: 75% and 31% | Population Fragmented Nuclei (%) [5]: 16% and 29% | Population Healthy Nuclei (%) [5]: 75% and 55% | Population Hoechst High Intensity Objects (%) [5]: 5% and 6% | Population Membrane Permeable-Phenotype (%) [5]: 0% and 1% | Population Mitochondria Different-Phenotype (%) [5]: 4% and 1% | Population Mitotic Cells (%) [5]: 25% and 68% | Population Normal (%) [5]: 94% and 93% | Population Pyknosed Nuclei (%) [5]: 8% and 14% | Population Tubulin-Different-Phenotype (%) [5]: 28% and 25% | Total Cell Count [5]: 210 and 143 | Population Apoptotic (%) [6]: 72% and 60% | Population Fragmented Nuclei (%) [6]: 20% and 39% | Population Healthy Nuclei (%) [6]: 72% and 49% | Population Hoechst High Intensity Objects (%) [6]: 2% and 5% | Population Membrane Permeable-Phenotype (%) [6]: 0% and 1% | Population Mitochondria Different-Phenotype (%) [6]: 14% and 8% | Population Mitotic Cells (%) [6]: 27% and 40% | Population Normal (%) [6]: 97% and 94% | Population Pyknosed Nuclei (%) [6]: 6% and 11% | Population Tubulin-Different-Phenotype (%) [6]: 62% and 47% | Total Cell Count [6]: 172 and 144

Reference: ChEMBL document CHEMBL5724801, “EUbOPEN Chemogenomics Library - Multiplex” (2024)
